CHRM5 PAM: human M5 muscarinic receptor positive allosteric modulators, primary screen, CHO-K1 cells, Fluo-8 calcium fluorescence; Muscarinic acetylcholine receptor M5 (Homo sapiens), P08912; CHO-K1 hM5, ACh EC20 PAM; 0% = ACh EC20, 100% = ACh EC100; activation, % at 3 µM; 360,000 compounds, 0.3% hits; AID 624038, 2012;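 active means activation above the run cutoff, the mean activation of all test compounds plus 3 SD, cut at about 18% in these data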
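system = human M5 receptor in CHO-K1 cells | reagent = EC20 acetylcholine as agonist stimulus | compound dosing = single-point, 3 µM nominal | incubation = Fluo-8 loading 80 min at 37 °C plus 30 min room temperature | detection = Fluo-8 calcium dye fluorescence, kinetic read | benchmarks = low control EC20 acetylcholine (0%), high control EC100 acetylcholine (100%)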
M5 ag: human M5 muscarinic receptor agonists, primary screen, CHO-K1 cells, Fluo-8 calcium fluorescence. activation, % at 3 µM. Muscarinic acetylcholine receptor M5 (Homo sapiens), P08912. CHO-K1 hM5 cells; 0% DMSO wells, 100% maximal acetylcholine response. AID 624037, 2012. 360,000 compounds, 0.19% hits;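 active means activation above the run's mean over test compounds plus 3 SD, cut at about 23% in these data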;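 further: signal is peak over basal fluorescence ratio across the kinetic read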
CHRM4 antagonist: human M4 muscarinic receptor antagonists, primary screen, CHO cells, Fluo-8 calcium fluorescence; CHO-hM4 cells, ACh EC80; Muscarinic acetylcholine receptor M4 (Homo sapiens), P08173; inhibition, % at 3 µM; 360,000 compounds, 0.73% hits;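 active means inhibition above its plate's cutoff, the mean inhibition of sample wells plus 3 SD, cut at about 27% in these data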;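 further: 0% = acetylcholine EC80 with DMSO and 100% = DMSO without agonist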
Target sequence (P08173 whole entry, looked up): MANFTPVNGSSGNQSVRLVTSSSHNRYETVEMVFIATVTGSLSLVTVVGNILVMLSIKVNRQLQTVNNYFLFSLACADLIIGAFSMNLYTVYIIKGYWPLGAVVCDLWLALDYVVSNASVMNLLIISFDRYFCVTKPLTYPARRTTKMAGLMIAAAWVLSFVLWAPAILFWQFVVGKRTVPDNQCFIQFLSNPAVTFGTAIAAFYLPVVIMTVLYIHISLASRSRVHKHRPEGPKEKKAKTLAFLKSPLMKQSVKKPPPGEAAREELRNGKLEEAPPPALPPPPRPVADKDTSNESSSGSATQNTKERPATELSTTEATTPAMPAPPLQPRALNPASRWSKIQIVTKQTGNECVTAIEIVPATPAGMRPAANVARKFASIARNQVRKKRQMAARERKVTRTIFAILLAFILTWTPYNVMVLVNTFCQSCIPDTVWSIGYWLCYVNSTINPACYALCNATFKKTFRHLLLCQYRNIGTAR
M5 antag: human M5 muscarinic receptor antagonists, primary screen, CHO cells, Fluo-8 calcium fluorescence | Muscarinic acetylcholine receptor M5 (Homo sapiens), P08912 | CHO-hM5 cells, ACh EC80 | inhibition, % at 3 µM | 360,000 compounds, 0.59% hits;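 active means inhibition above a per-plate cutoff, the mean of that plate's test compounds plus 3 SD, cut at about 27% in these data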;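 further: 0% = acetylcholine EC80 with DMSO and 100% = DMSO without agonist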
M4 ag: human M4 muscarinic receptor agonists, primary screen, CHO-K1 cells, Fluo-8 calcium fluorescence | Muscarinic acetylcholine receptor M4 (Homo sapiens), P08173 | CHO-K1 hM4/Gqi5; vehicle 0%, full acetylcholine response 100% | activation, % at 3 µM | 360,000 compounds, 0.14% hits;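 active means activation above the run mean over all test wells plus 3 SD, cut at about 32% in these data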;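 further: peak over basal fluorescence ratio per well then scaled between controls; 0% = DMSO wells and 100% = acetylcholine at EC100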
CHRM4 PAM: human M4 muscarinic receptor positive allosteric modulators, primary screen, CHO-K1 cells, Fluo-8 calcium fluorescence; Muscarinic acetylcholine receptor M4 (Homo sapiens), P08173; CHO-K1 hM4/Gqi5, ACh EC20; 0% = ACh EC20, 100% = maximal ACh; activation, % at 3 µM; 360,000 compounds, 0.4% hits;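 active means activation above its plate's cutoff, the mean activation of sample wells plus 3 SD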
* = called active by the depositor. Sampled rows, rich in hits. Any-hit rate of the full collection: about 1.9%.

For COC(=O)C[C@H]1C[C@H]2c3cc(NS(=O)(=O)c4cccc(OC)c4)ccc3O[C@H]2[C@@H](CO)O1 the results were CHRM5 PAM -1, M5 ag 0, CHRM4 antagonist -1, M5 antag 7, M4 ag 0 and CHRM4 PAM 2.
For CCC(CC)C(C(=O)NCc1ccccc1)N(C)Cc1ccc(Cl)c(Cl)c1 (stereo unspecified) the results were CHRM5 PAM -15, M5 ag -2, CHRM4 antagonist 13, M5 antag 17, M4 ag 7 and CHRM4 PAM -16.
`Cc1cc(NC(=O)CSC2=NS(=O)(=O)c3cc(F)ccc3N2)no1` gave CHRM5 PAM 0, M5 ag 3, CHRM4 antagonist -3, M5 antag 4, M4 ag -1 and CHRM4 PAM -2.
For O=C(Nc1cccc(F)c1)Nc1cccc(Cl)c1 the results were CHRM5 PAM -16, M5 ag 14, CHRM4 antagonist 8, M5 antag 28*, M4 ag 20 and CHRM4 PAM -9.
Screening CSc1ccc(/C=N/NC(=O)CN2CCN(Cc3ccccc3Cl)CC2)cc1 returned CHRM5 PAM 1, M5 ag 0, CHRM4 antagonist -7, M5 antag -4, M4 ag 2 and CHRM4 PAM -9.
For O=C(NCCCN1CCCC1)c1ccc2c(c1)N(Cc1cccc(Cl)c1)C(=O)c1ccccc1S2(=O)=O the results were CHRM5 PAM -2, M5 ag -3, CHRM4 antagonist 7, M5 antag 3, M4 ag 1 and CHRM4 PAM -5.
Cc1ccc(C(=O)NCCNc2ncc(C(F)(F)F)cc2Cl)cc1[N+](=O)[O-] was read as CHRM5 PAM -16, M5 ag -7, CHRM4 antagonist 11, M5 antag 27*, M4 ag 7 and CHRM4 PAM -20.
Screening COc1cc(/C=C2/C(=N)N3C(=NC2=O)SN=C3S(C)(=O)=O)ccc1OS(=O)(=O)c1ccc(C)cc1 returned CHRM5 PAM 0, M5 ag -5, CHRM4 antagonist 10, M5 antag 7, M4 ag 3 and CHRM4 PAM -3.
`O=C(O)c1ccccc1-c1c2cc(I)c(=O)c(I)c-2oc2c(I)c(O)c(I)cc12` gave CHRM5 PAM -20, M5 ag 107*, CHRM4 antagonist 57*, M5 antag 38*, M4 ag 254* and CHRM4 PAM -19.
`Cc1nn(CC(=O)NC(=O)c2ccccc2)c(C)c1[N+](=O)[O-]` gave CHRM5 PAM 0, M5 ag 0, CHRM4 antagonist -9, M5 antag 11, M4 ag 0 and CHRM4 PAM 23*.
For CCOc1ccc(NC(=O)Nc2cc(OCC(F)(F)F)cc(OCC(F)(F)F)c2)cc1 the results were CHRM5 PAM -15, M5 ag 1, CHRM4 antagonist 9, M5 antag 28*, M4 ag 10 and CHRM4 PAM -9.
COc1ccccc1N(C(=O)c1snc(C(N)=O)c1N)C(C(=O)NC1CCCC1)c1ccc2ncccc2c1 (stereo unspecified) was read as CHRM5 PAM 0, M5 ag -1, CHRM4 antagonist 7, M5 antag 7, M4 ag 2 and CHRM4 PAM 2.
CN1CCN(C2Cc3cc(Cl)ccc3Sc3cc(F)ccc32)CC1 (stereo unspecified) was read as CHRM5 PAM -32, M5 ag -18, CHRM4 antagonist 94*, M5 antag 59*, M4 ag 23 and CHRM4 PAM -64.
`COc1ccc(S(=O)(=O)N2CCCOC2CNC(=O)C(=O)NC2CCCC2)cc1` (stereo unspecified) gave CHRM5 PAM 30*, M5 ag 1, CHRM4 antagonist -17, M5 antag -18, M4 ag 3 and CHRM4 PAM 10.
CCC(C)N(C)Cc1cccc(C2(O)CCN(S(=O)(=O)c3ccc(F)c(C)c3)CC2)c1 (stereo unspecified) was read as CHRM5 PAM -19, M5 ag -8, CHRM4 antagonist 66*, M5 antag 20, M4 ag 0 and CHRM4 PAM -41.
Screening Cc1cc(C(=O)Nc2ccc(S(=O)(=O)Nc3onc(C)c3C)cc2)c(C)o1 returned CHRM5 PAM 6, M5 ag 3, CHRM4 antagonist -5, M5 antag -11, M4 ag 0 and CHRM4 PAM 6.
Screening Cc1nnc(NC(=O)c2sc3nc(-c4cccs4)cc(C(F)(F)F)c3c2N)s1 returned CHRM5 PAM -7, M5 ag 12, CHRM4 antagonist 7, M5 antag 15, M4 ag 34* and CHRM4 PAM -12.
For C[C@@H]1CN([C@@H](C)CO)C(=O)CCCn2nncc2CO[C@H]1CN(C)S(=O)(=O)c1cccc(F)c1 the results were CHRM5 PAM -3, M5 ag -1, CHRM4 antagonist 0, M5 antag 9, M4 ag 1 and CHRM4 PAM 0.
CN1CCN(c2cc(-c3ccccc3)nc3cc(-c4ccc(F)cc4)nn23)CC1 was read as CHRM5 PAM 3, M5 ag -1, CHRM4 antagonist 5, M5 antag 27, M4 ag 5 and CHRM4 PAM 8.
`CC(=O)c1ccc(Nc2ccc(-c3ccccc3C)nn2)cc1` gave CHRM5 PAM -6, M5 ag -1, CHRM4 antagonist -6, M5 antag -6, M4 ag 7 and CHRM4 PAM -5.
For C[C@@H]1CCCCO[C@H](CN(C)S(=O)(=O)c2cn(C)cn2)[C@@H](C)CN([C@H](C)CO)C(=O)c2cc(NC(=O)c3ccncc3)ccc2O1 the results were CHRM5 PAM 6, M5 ag 1, CHRM4 antagonist -32, M5 antag -16, M4 ag 0 and CHRM4 PAM 18*.
`Cc1ccc2nc(N3CCN(C(=O)c4ccco4)CC3)c3nncn3c2c1` gave CHRM5 PAM -2, M5 ag -2, CHRM4 antagonist -9, M5 antag -5, M4 ag 2 and CHRM4 PAM 0.
`S=c1[nH]nc(COc2ccccc2)n1/N=C/c1c(Cl)cccc1Cl` gave CHRM5 PAM -6, M5 ag -2, CHRM4 antagonist -3, M5 antag 15, M4 ag 0 and CHRM4 PAM -7.
For COc1cc(C(=O)NCC(=O)N2CCN(S(=O)(=O)c3cc(C)ccc3C)CC2)cc(OC)c1OC the results were CHRM5 PAM 3, M5 ag -3, CHRM4 antagonist -10, M5 antag -10, M4 ag 4 and CHRM4 PAM 4.
